Measurements from different studies.
Protocols differ between the studies behind these lines. pEC50, pIC50: −log10 of the molar value.

| Compound | cell line | test | setting | quantity | value |
| --- | --- | --- | --- | --- | --- |
| Cc1c(-c2cccc(C(F)(F)F)c2)sc2[nH]c(=O)n([C@H](C)c3cccc4ccccc34)c(=O)c12 | NCI-H1650 | cell growth or viability, fluorescence | 10 µM | inhibition | > 80% |
| Cc1c(CN(C)C(=O)/C=C/c2cnc3c(c2)CC(CCN)C(=O)N3)oc2ccccc12 (stereo not drawn) | IMR-90 | cell growth or viability, resazurin | 30 µM, 72 h | inhibition | 12% |
| COc1ccc(-c2nc(NN=C3C(=O)Nc4ccc(Cl)cc43)c3ccccc3n2)cc1OC | HT-29 | cell growth or viability | 30 µM | inhibition | 5.3% |
| CC(C)c1cc(C(=O)N2Cc3ccccc3C2)c(O)c2c1C(=O)CC2 | UMUC3 | cell growth or viability, ATP luminescence | 72 h | pIC50 | 4.26 |
| CCc1ccc(/C=N/n2c(C)nc3ccc(C)cc3c2=O)s1 | LoVo | cell growth or viability, LDH | 200 µg/mL, 24 h | viability | 89.5% |
| C=CC(=O)Nc1cccc(Nc2nc(Nc3ccc(OCCOC)cc3)ncc2F)c1 | U2932 | cell growth or viability | 48 h | GI50 | 4.3 µM |
| CC[C@@H]1C=CC(=O)O[C@@H]1C[C@@H](O)[C@H](C)[C@H](O)[C@@H](C)Cc1ccc(F)cc1 | A2780 | cell growth or viability, MTT | 48 h | GI50 | 0.0297 µM |
| CC(C)c1cc(C(=O)N2Cc3ccccc3C2)c(O)c2c1C(=NO)CC2 | UMUC3 | cell growth or viability, ATP luminescence | 72 h | pIC50 | 4.29 |
| CCC1=C[C@@H]2CN(C1)Cc1c([nH]c3ccccc13)[C@@](C(=O)OC)(c1cc3c(cc1OC)N(C)[C@H]1[C@@](O)(C(=O)OC)[C@H](OC(C)=O)[C@]4(CC)C=CCN5CC[C@]31[C@@H]54)C2 | LLC-PK1 | cell growth or viability | 72 h | IC80 | 0.011 µM |
| Cc1cc(C)n(C(=S)[S][Au][PH](CCCCCC[PH]([Au][S]C(=S)n2nc(C)cc2C)(c2ccccc2)c2ccccc2)(c2ccccc2)c2ccccc2)n1 | TK-10 | cell growth or viability | – | GI50 | 1.21 µM |
| Cc1ccc2c(c1)C(=NNc1nnc(Cc3ccccc3)c3ccccc13)C(=O)N2 | HT-29 | cell growth or viability | 30 µM | inhibition | 89.1% |
| CC(C)(O)[C@H]1CC[C@H](Nc2ccc3ncc(-c4cccc(C(F)(F)F)c4)n3n2)CC1 | UMUC3 | colony formation | – | pEC50 | 5.66 |
| C=CC(=O)Nc1cc(-n2c(=O)ccc3cnc4ccc(-c5ccc(NS(C)(=O)=O)cc5)cc4c32)ccc1C | U2932 | cell growth or viability | 48 h | GI50 | 2.15 µM |
| COc1cc(-c2ccc(-c3ccc(C(=N)N)nc3)s2)cc(OC)c1OC | TK-10 | cell growth or viability | – | GI50 | 3.19 µM |
| COc1cc(NCC(=O)Nn2c(C)nc3ccc(Cl)cc3c2=O)cc(OC)c1OC | LoVo | cell growth or viability, LDH | 200 µg/mL, 24 h | viability | 59.5% |
| COc1ccc(-c2nc(NN=C3C(=O)Nc4ccc(Br)cc43)c3ccccc3n2)cc1OC | HT-29 | cell growth or viability | 10 µM | inhibition | 70.8% |
| COc1cc(/C=N/n2c(C)nc3ccc(C)cc3c2=O)ccc1OCc1ccccc1 | LoVo | cell growth or viability, LDH | 200 µg/mL, 24 h | viability | 76.5% |
| CC(C)C[C@H](NC(=O)[C@H](Cc1ccccc1)NC(=O)c1cnccn1)B(O)O | NCI-H1581 | cell growth or viability, ATP luminescence | – | pIC50 | 7.80 |
